Assay results: ChEMBL document CHEMBL4706762, “Massively Parallel Optimization of the Linker Domain in Small Molecule Dimers Targeting a Toxic r(CUG) Repeat Expansion” (ACS Med Chem Lett, 2021)
Active and inactive are the calls of the source. No cut-off for these calls is given here.

How the values were obtained:
[1] = Cytotoxicity against DM1-patient derived myotubes assessed as change in cellular morphology at 5 uM measured after 48 hrs; settings: human, myotube
Method in brief: (§1)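 Cell morphology of DM1 patient-derived myotubes inspected during 48 h splicing treatment at 5 μM; agents altering morphology were re-tested at 1 μM.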

[2] = Drug localization in nucleus of DM1-patient derived myotubes at 5 uM measured after 24 hrs by live-cell fluorescence microscopy; type: ADME, subcellular; settings: human, myotube
Method in brief: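 DM1 patient myotubes bearing 1300 r(CUG) repeats given 5 μM agent; subcellular localization followed via intrinsic fluorescence of the H RNA-binding modules.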

r(CUG) repeat expansion [3] = assay: Binding affinity to r(CUG)exp RNA repeat in DM1-patient derived myotubes assessed as improvement in MBNL1 exon 5 splicing defect at 0.2 uM measured after 48 hrs by RT-qPCR analysis relative to control; settings: Homo sapiens, Myotube
Method in brief: (§2)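 DM1 patient-derived myotubes (1300 r(CUG) repeats) treated 48 h, then MBNL1 exon 5 splicing rescue measured. Single-dose screens at 5 μM or 1 μM, where 1 μM was used if 5 μM altered morphology, n = 3. Dose–response also run, n = 6. SD shown; one-way ANOVA.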

r(CUG) repeat expansion [4] = assay: Binding affinity to r(CUG)exp RNA repeat in DM1-patient derived myotubes assessed as improvement in MBNL1 exon 5 splicing defect at 1 uM measured after 48 hrs by RT-qPCR analysis relative to control; settings: Homo sapiens, Myotube; method in brief: as §2
[5] = Cytotoxicity against DM1-patient derived myotubes assessed as change in cellular morphology at 1 uM measured after 48 hrs; settings: human, myotube; method in brief: as §1
r(CUG) repeat expansion [6] = assay: Binding affinity to r(CUG)exp RNA repeat in DM1-patient derived myotubes assessed as improvement in MBNL1 exon 5 splicing defect measured after 48 hrs by RT-qPCR analysis; type: tissue-based; settings: Homo sapiens, Myotube, dose 0.04-1 µM
r(CUG) repeat expansion [7] = assay: Binding affinity to r(CUG)12 RNA repeat (unknown origin) measured after 10 mins by fluorescence assay; type: nucleic-acid assay
Myotube [8] = assay: Effect on DMPK transcription in DM1-patient derived myotubes at 0.04 to 1 uM measured after 48 hrs by RT-qPCR analysis; type: functional; settings: Homo sapiens, dose 0.04-1 µM
Method in brief: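 Transcript levels, either DMPK or r(CUG) repeat-containing mRNAs, quantified by RT-qPCR in treated DM1 myotubes; n = 6, one-way ANOVA.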

r(CUG) repeat expansion [9] = assay: Binding affinity to 5'-biotinylated r(CUG)12 RNA repeat (unknown origin) assessed as disruption of r(CUG)12-His-tagged MBNL1 complex formation preincubated for 15 mins followed by MBNL1 addition and measured after 15 mins by TR-FRET assay; type: nucleic-acid assay
Nucleic Acid = assay: Binding affinity to r(CG)8 RNA repeat (unknown origin) measured after 10 mins by fluorescence assay; type: nucleic-acid assay
Myotube [10] = assay: Effect on MBNL1 exon 5 splicing in wild type human myotubes at 0.04 to 1 uM measured after 48 hrs by RT-qPCR analysis; type: functional; settings: dose 0.04-1 µM
Myotube [11] = assay: Effect on alternative splicing of MAP4K4 exon 22a in DM1-patient derived myotubes at 0.04 to 1 uM measured after 48 hrs by RT-qPCR analysis; type: functional; settings: Homo sapiens, dose 0.04-1 µM
r(CUG) repeat expansion [12] = assay: Binding affinity to r(CUG)exp RNA repeat in DM1-patient derived myotubes assessed as reduction in number of r(CUG)exp-MBNL1 foci at 1 uM measured after 48 hrs by RNA fluorescence in situ hybridization assay; design: scale not given: the % may be the effect or the level left; settings: Homo sapiens, Myotube
Method in brief: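 Nuclear foci counted in DM1 myotubes by confocal imaging: MBNL1 by immunofluorescence, r(CUG)exp by RNA FISH. Foci per nucleus from 40 nuclei per replicate, n = 3; Student's t-test.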

r(CUG) repeat expansion [13] = assay: Binding affinity to r(CUG)exp RNA repeat in DM1-patient derived myotubes assessed as improvement in MBNL1 exon 5 splicing defect at 5 uM measured after 48 hrs by RT-qPCR analysis relative to control; settings: Homo sapiens, Myotube; method in brief: as §2

Compound: CNCCCCN(CC(=O)N(CC(=O)N(CCCNC(=O)CCCOc1cccc(-c2nc3ccc(-c4nc5cc(N6CCN(C)CC6)ccc5[nH]4)cc3[nH]2)c1)CC(N)=O)C1CC1)C(=O)CN(CCOC)C(=O)CN(CCO)C(=O)CCCOc1cccc(-c2nc3ccc(-c4nc5cc(N6CCN(C)CC6)ccc5[nH]4)cc3[nH]2)c1
- Activity [1]: Non-Toxic
- Drug uptake [2]: Active

Compound: COc1ccc(CN(CC(=O)N(CCCNC(=O)CCCOc2cccc(-c3nc4ccc(-c5nc6cc(N7CCN(C)CC7)ccc6[nH]5)cc4[nH]3)c2)CC(N)=O)C(=O)CN(Cc2cccnc2)C(=O)CN(C(=O)CN(C)C(=O)CCCOc2cccc(-c3nc4ccc(-c5nc6cc(N7CCN(C)CC7)ccc6[nH]5)cc4[nH]3)c2)C2CC2)cc1
- Activity (r(CUG) repeat expansion [3]): 2%
- Activity [1]: Toxic
- Activity (r(CUG) repeat expansion [4]): Active
- Drug uptake [2]: Active
- Activity [5]: Non-Toxic
- Activity (r(CUG) repeat expansion [6]): Dose-dependent effect

Compound: CNCCCCN(CC(=O)N(CCN)CC(=O)N(CCCNC(=O)CCCOc1cccc(-c2nc3ccc(-c4nc5cc(N6CCN(C)CC6)ccc5[nH]4)cc3[nH]2)c1)CC(N)=O)C(=O)CN(C)C(=O)CN(CCCn1ccnc1)C(=O)CCCOc1cccc(-c2nc3ccc(-c4nc5cc(N6CCN(C)CC6)ccc5[nH]4)cc3[nH]2)c1
- Activity (r(CUG) repeat expansion [3]): 7%
- EC50 (r(CUG) repeat expansion [7]): 106 nM
- Activity (Myotube [8]): inactive
- Activity [1]: Toxic
- IC50 (r(CUG) repeat expansion [9]): 2.8 µM
- Activity (r(CUG) repeat expansion [4]): Active
- Activity (Nucleic Acid): inactive
- Activity (Myotube [10]): inactive
- Activity (Myotube [11]): inactive
- Activity (r(CUG) repeat expansion [12]): 20%
- Drug uptake [2]: Active
- Activity [5]: Non-Toxic
- Activity (r(CUG) repeat expansion [6]): Dose-dependent effect

Compound: CCCN(CC(=O)N(CCCNC(=O)CCCOc1cccc(-c2nc3ccc(-c4nc5cc(N6CCN(C)CC6)ccc5[nH]4)cc3[nH]2)c1)CC(N)=O)C(=O)CN(CCO)C(=O)CN(CCN)C(=O)CN(CCN1CCOCC1)C(=O)CCCOc1cccc(-c2nc3ccc(-c4nc5cc(N6CCN(C)CC6)ccc5[nH]4)cc3[nH]2)c1
- Activity [1]: Non-Toxic
- Drug uptake [2]: Active

Compound: CCCN(CC(=O)N(CCC)CC(=O)N(CCC)CC(=O)N(CCC)CC(=O)N(CC(N)=O)Cc1cn(CCCNC(=O)CCCOc2ccc(-c3nc4ccc(-c5nc6cc(N7CCN(C)CC7)ccc6[nH]5)cc4[nH]3)cc2)nn1)C(=O)CNCc1cn(CCCNC(=O)CCCOc2cccc(-c3nc4ccc(-c5nc6cc(N7CCN(C)CC7)ccc6[nH]5)cc4[nH]3)c2)nn1
- EC50 (r(CUG) repeat expansion [7]): 1140 nM
- IC50 (r(CUG) repeat expansion [9]): 32.2 µM
- Activity (r(CUG) repeat expansion [4]): inactive
- Activity (r(CUG) repeat expansion [13]): 30%
- Drug uptake [2]: Active

Compound: CNCCCCN(CC(=O)N(CCN)CC(=O)N(CCCNC(=O)CCCOc1cccc(-c2nc3ccc(-c4nc5cc(N6CCN(C)CC6)ccc5[nH]4)cc3[nH]2)c1)CC(N)=O)C(=O)CN(Cc1ccccc1)C(=O)CN(C)C(=O)CCCOc1cccc(-c2nc3ccc(-c4nc5cc(N6CCN(C)CC6)ccc5[nH]4)cc3[nH]2)c1
- Activity [1]: Non-Toxic
- Drug uptake [2]: Active

Compound: CCCN(CC(=O)N(CCCCNC)CC(=O)N(C)CC(=O)N(CCCNC(=O)CCCOc1cccc(-c2nc3ccc(-c4nc5cc(N6CCN(C)CC6)ccc5[nH]4)cc3[nH]2)c1)CC(N)=O)C(=O)CN(CCO)C(=O)CCCOc1cccc(-c2nc3ccc(-c4nc5cc(N6CCN(C)CC6)ccc5[nH]4)cc3[nH]2)c1
- Activity [1]: Non-Toxic
- Drug uptake [2]: Active
